Test results as given in ChEMBL document CHEMBL4028907, “Semisynthesis and Biological Evaluation of Xanthone Amphiphilics as Selective, Highly Potent Antifungal Agents to Combat Fungal Resistance” (J Med Chem, 2017).
≈ marks a conversion by molar mass, not a printed value.

Columns and labels:
[1] = Selectivity index, ratio of HC50 for New Zealand white rabbit RBC to MIC for Candida albicans ATCC 10231
Candida albicans [2] = assay: Antifungal activity against drug resistant Candida albicans DF2672R after 24 hrs by two fold serial dilution method; assay type: functional
How it was run: (§1)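 Candida grown on Sabouraud dextrose agar at 35 °C for 24 h, adjusted to ~5×10^3 CFU/mL. Two-fold dilutions from 100 to 0.78 μg/mL in Sabouraud dextrose broth, incubated at 35 °C for 24 h. MIC is the lowest concentration inhibiting growth by eye and by OD600. CLSI-based with minor modifications.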

Candida albicans [3] = assay: Antifungal activity against Candida albicans ATCC 10231 after 24 hrs by two fold serial dilution method; assay type: functional; details: ATCC 10231, 24 h; how it was run: as §1
[4] = Dissociation constant, pKa of compound; assay type: physicochemical

Row | Compound | Selectivity Index [1] | MIC (Candida albicans [2]) [µg/mL] | MIC (Candida albicans [3]) [µg/mL] | pKa [4]
1 | COc1c(OCC(O)CNCCNC(=N)N)cc2oc3cc(OCC(O)CNC(=N)N)c(CC=C(C)C)c(O)c3c(=O)c2c1CC=C(C)C (configuration not stated) | 8.6 | 6.25 (≈ 9.14 µM) | 6.25 (≈ 9.14 µM) | 
2 | CCCC[N+](C)(CCCC)CC(O)COc1cc2oc3cc(OCC(O)C[N+](C)(CCCC)CCCC)c(OC)c(CC=C(C)C)c3c(=O)c2c(O)c1CC=C(C)C.[I-].[I-] (configuration not stated) | 5.3 | 6.25 | 6.25 | 
3 | COC(=O)[C@H](CCCNC(=N)N)NC(=O)COc1cc2oc3cc(OCC(=O)N[C@@H](CCCNC(=N)N)C(=O)OC)c(OC)c(CC=C(C)C)c3c(=O)c2c(O)c1CC=C(C)C | 37.1 | 6.25 (≈ 7.21 µM) | 6.25 (≈ 7.21 µM) | 
4 | COc1c(OCC(O)CN(C)Cc2ccccc2)cc2oc3cc(OCC(O)CN(C)Cc4ccccc4)c(CC=C(C)C)c(O)c3c(=O)c2c1CC=C(C)C (configuration not stated) | > 32 | 6.25 (≈ 8.17 µM) | 12.5 (≈ 16.3 µM) | 
5 | COc1c(OCC(O)CNC2CCCCCCC2)cc2oc3cc(OCC(O)CNC4CCCCCCC4)c(CC=C(C)C)c(O)c3c(=O)c2c1CC=C(C)C (configuration not stated) | 29.7 | 6.25 (≈ 8.04 µM) | 6.25 (≈ 8.04 µM) | 
6 | COc1c(OCC(O)CN(C)C)cc2oc3cc(OCC(O)CN(C)C)c(CC=C(C)C)c(O)c3c(=O)c2c1CC=C(C)C (configuration not stated) | 4.8 | 6.25 (≈ 10.2 µM) | 6.25 (≈ 10.2 µM) | 
7 | C[C@@H]1[C@H](O)[C@@H](C)/C=C/C=C/C=C/C=C/C=C/C=C/C=C/[C@H](O[C@@H]2O[C@H](C)[C@@H](O)[C@H](N)[C@@H]2O)C[C@@H]2O[C@](O)(C[C@@H](O)C[C@@H](O)[C@H](O)CC[C@@H](O)C[C@@H](O)CC(=O)O[C@H]1C)C[C@H](O)[C@H]2C(=O)O [AMPHOTERICIN B] |  | 0.2 (≈ 0.216 µM) |  | 
8 | CCCCCCN(CCCCCC)CC(O)COc1cc2oc3cc(OCC(O)CN(CCCCCC)CCCCCC)c(OC)c(CC=C(C)C)c3c(=O)c2c(O)c1CC=C(C)C (configuration not stated) | > 32 | 12.5 (≈ 14 µM) | 12.5 (≈ 14 µM) | 
9 | CCCNCC(O)COc1cc2oc3cc(OCC(O)CNCCC)c(OC)c(CC=C(C)C)c3c(=O)c2c(O)c1CC=C(C)C (configuration not stated) | 11.6 | 6.25 (≈ 9.75 µM) | 6.25 (≈ 9.75 µM) | 
10 | COc1c(OCC(O)CN2CCCC2)cc2oc3cc(OCC(O)CN4CCCC4)c(CC=C(C)C)c(O)c3c(=O)c2c1CC=C(C)C (configuration not stated) | 4.2 | 6.25 (≈ 9.4 µM) | 6.25 (≈ 9.4 µM) | 11.3
11 | Clc1ccc(COC(Cn2ccnc2)c2ccc(Cl)cc2Cl)c(Cl)c1 (configuration not stated) [MICONAZOLE] |  | 0.39 (≈ 0.937 µM) |  | 
12 | COc1c(OCC(=O)N[C@@H](CCCNC(=N)N)C(N)=O)cc2oc3cc(OCC(=O)N[C@@H](CCCNC(=N)N)C(N)=O)c(CC=C(C)C)c(O)c3c(=O)c2c1CC=C(C)C | 20.5 | 6.25 (≈ 7.47 µM) | 6.25 (≈ 7.47 µM) | 
13 | COc1c(OCC(O)CNC(CO)(CO)CO)cc2oc3cc(OCC(O)CNC(CO)(CO)CO)c(CC=C(C)C)c(O)c3c(=O)c2c1CC=C(C)C (configuration not stated) | 3.9 | 6.25 (≈ 8.17 µM) | 6.25 (≈ 8.17 µM) | 
14 | COc1c(OCC(O)CNCCNCCN)cc2oc3cc(OCC(O)CNCCNCCN)c(CC=C(C)C)c(O)c3c(=O)c2c1CC=C(C)C (configuration not stated) | 13.2 to 26.4 | 12.5 (≈ 17.1 µM) | 6.25 (≈ 8.57 µM) | 
15 | COc1c(OCC(O)Cn2ccnc2)cc2oc3cc(OCC(O)Cn4ccnc4)c(CC=C(C)C)c(O)c3c(=O)c2c1CC=C(C)C (configuration not stated) | > 32 | 12.5 (≈ 19 µM) | 12.5 (≈ 19 µM) | 
16 | COc1c(OCC(O)CN2CCCCC2)cc2oc3cc(OCC(O)CN4CCCCC4)c(CC=C(C)C)c(O)c3c(=O)c2c1CC=C(C)C (configuration not stated) | 5.1 | 6.25 (≈ 9.02 µM) | 6.25 (≈ 9.02 µM) | 11.2
17 | COc1c(OCC(O)CNCc2ccc(F)cc2)cc2oc3cc(OCC(O)CNCc4ccc(F)cc4)c(CC=C(C)C)c(O)c3c(=O)c2c1CC=C(C)C (configuration not stated) | > 64 | 6.25 (≈ 8.09 µM) | 6.25 (≈ 8.09 µM) | 
18 | COc1c(OCC(O)C[N+](C)(C)C)cc2oc3cc(OCC(O)C[N+](C)(C)C)c(CC=C(C)C)c(O)c3c(=O)c2c1CC=C(C)C.[I-].[I-] (configuration not stated) | 2.9 | 12.5 | 12.5 | 
